Hits are enriched below; roughly 5.3% of the tested compounds scored in any of these assays.
T cruzi inh = inhibitors of intracellular T. cruzi growth, primary screen, luminescence, NIH3T3 host cells. T. cruzi beta-gal in NIH3T3, 90 h. inhibition, % (concentration not given with the values). hit rate 1.4% among 300,000. AID 1885, 2009;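 active = mean inhibition across valid replicates above about 55%, limit read from the data; inconclusive = mean below that limit but half or more replicates reach it; inactive = mean below it, under half of replicates reach it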;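 note: signal also drops with host cell toxicity which is not excluded here; higher percent means less beta-gal luminescence so fewer parasites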
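Test system: β-gal T. cruzi (Tulahuen C4) inside NIH/3T3 cells / Quantity: 5,000 cells/well / Measured by: luminescence from GalScreen with 0.05% NP40, read after 60 min / Medium: DMEM plus 2% FBS / Measure: parasite load inhibition, % / Reagent: Tulahuen C4 trypomastigotes, 5000/well / Schedule: co-culture of at least 90 h after 3 h attachment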
Mdm2 MdmX PPI = inhibitors of human Mdm2-MdmX association, primary screen, cell-based, luminescence, split luciferase, SaOS-2, uHTS; SaOS-2 split-luciferase Mdm2/MdmX complementation; inhibition, % at 8 µM; hit rate 3% among 330,000;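 active = inhibition of at least 50% at 8 µM in the primary screen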
CSC inhib = cancer stem cell viability inhibitors, primary screen, luminescence. AID 2717, 2010. hit rate 1.1% among 300,000. inhibition, % at 7.5 µM. cancer stem cell-like cells viability; in the data active = inhibition above about 75%; inconclusive = no clear call, values can overlap the other calls; tested in HMLE shEcad cells
Calb FLC = C. albicans growth inhibition with fluconazole, primary screen, CaCi-2 strain, Alamar Blue fluorescence. C. albicans CaCi-2 + fluconazole, 48 h. growth inhibition, % (no concentration beside the values). hit rate 0.57% among 300,000. AID 1979, 2009;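 active = growth inhibition above about 58% in most replicates, limit read from the data, passing the limit was not always enough; inconclusive = exactly half the replicates above a set limit; inactive = most replicates below a set limit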;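 note: all wells also contain fluconazole at 8 µg/ml as a sub-toxic cotreatment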
Beta apoptosis = inhibitors of cytokine-induced beta cell apoptosis, primary screen, luminescence | INS-1E cytokine-induced death, ATP luminescence, 48 h; percent of positive-control rescue, neutral wells zero | protection from apoptosis, % (no concentration beside the values) | hit rate 0.8% among 300,000 | AID 435005, 2010;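 active = Every replicate reaches about 75%, or at least half do and their mean reaches it too, limit read from the data; inconclusive = At least half of replicates reach the limit but their mean does not; inactive = Under half of replicates reach the limit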;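 note: higher means more ATP so stronger rescue from cytokine killing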
NLRP3 yeast inh = NALP3 inflammasome inhibitors in reconstituted yeast, primary screen, luminescence, uHTS; Yeast reconstituted NLRP3/ASC/caspase-1, beta-gal luminescence, 24 h; inhibition, % at 10 µM; hit rate 0.39% among 330,000; AID 2825, 2010;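 active = inhibition of 50% or more; inactive = inhibition below 50%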
Mdm2-MdmX conf = Mdm2-MdmX complex disruptors, retested hits, confirmation, luminescence, single concentration; shares compounds with Mdm2 MdmX PPI; Mdm2-MdmX binding, luminescent assay; inhibition, % at 8 µM; hit rate 55% among 10,000; AID 489028, 2010; in the data active = inhibition above about 40%
FLuc counter = full-length luciferase signal inhibition, confirmation, counter-screen for Mdm2/MdmX interaction inhibitor project, cell-based, single concentration, SaOS-2; shares compounds with Mdm2 MdmX PPI; SaOS-2 full-length luciferase counterscreen, luminescence; inhibition, % at 8 µM; hit rate 77% among 6,200; AID 504607, 2011;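 active = mean inhibition at 8 µM reaching about 37%, which flags the compound as non-specific, limit read from the data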;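 note: p53-null SaOS-2 cells with luciferase driven by a doxycycline-inducible promoter; compound on cells about two nights before reading with doxycycline added after day one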
Large screens that a line does not name were inactive (follow-up assays come after a bar, where shown).

O=C(C/C(=N/O)c1ccccc1O)C(F)F	none (no result: CSC inhib)
CN(C)C(=O)CNC(=O)C1CCCCC1	none (no result: CSC inhib)
Cc1ccccc1NC(=S)N/N=C/C(C)c1ccccc1 (centres undefined)	none (no result: CSC inhib)
O=C(NNC(=O)C12CC3CC(CC(C3)C1)C2)c1ccccn1	Mdm2 MdmX PPI 54, Beta apoptosis 91 | Mdm2-MdmX conf 54 | FLuc counter 51
O=C(NCCCN1CCCCC1)c1ccc2c(c1)NC(=O)c1ccccc1S2	none (no result: CSC inhib)
COc1ccc(NC(=O)CCNC(=O)Cn2cnc3ccccc3c2=O)cc1OC	none (no result: Beta apoptosis)
Cc1cc(NC(=O)c2cc(-c3ccncc3)nc3c(C)cccc23)no1	Mdm2 MdmX PPI 61.4 | Mdm2-MdmX conf 49.1 | FLuc counter 53.4
Cc1c(CN2CCN(C)C(CCO)C2)[nH]c2c(Cl)cccc12 (centres undefined)	none
O=C(Nc1cccc(Cl)c1)c1ccc(NCCCN2CCOCC2)c([N+](=O)[O-])c1	none (no result: CSC inhib)
O=C(Oc1ccc(F)cc1C(=O)/C=C/c1cccs1)c1cccc([N+](=O)[O-])c1	Mdm2 MdmX PPI 54.9 | Mdm2-MdmX conf 41.6 | FLuc counter 48.3
O=C(NC1CC2CCCC(C1)N2C(=O)Nc1ccc(Cl)c(C(F)(F)F)c1)C1CC1 (centres undefined)	none
CCOC(=O)c1c(C)sc2c1N(C(=O)CCl)c1cc(Cl)ccc1S2	Mdm2 MdmX PPI 100, CSC inhib 130 | Mdm2-MdmX conf 77 | FLuc counter 47
CC(=O)Nc1nonc1-c1nc2ccccc2n1Cc1nnc(C)o1	none
Nc1c(C(=O)O)sc2nc(-c3ccccc3)c3c(c12)CCCC3	none (no result: Calb FLC)
O=C(c1ccc(Cl)c(Cl)c1)N1CCC(=O)N(C(COCc2ccc(Cl)cc2)Cc2ccccc2)CC1 (centres undefined)	Mdm2 MdmX PPI 52 | Mdm2-MdmX conf inactive
CCCc1c(C(=O)Nc2ccc(F)cc2F)cnn1-c1ccccc1	none (no result: T cruzi inh)
Nc1c(C(=O)NC2CCCC2)c2nc3ccccc3nc2n1/N=C/c1ccco1	Mdm2 MdmX PPI 72.8 | Mdm2-MdmX conf inactive
Oc1c(C=Nc2ccccc2)sc(=S)n1Cc1ccccc1	none
CC(C)(C)c1ccc(-c2nnc3sc(-c4ccccn4)nn23)cc1	Mdm2 MdmX PPI 66 | Mdm2-MdmX conf 65 | FLuc counter inactive
CCC(=O)NC1=C(Cl)C(=O)C(NC(=O)CC)=C(Cl)C1=O	Mdm2 MdmX PPI 58 (no result: T cruzi inh, CSC inhib, Calb FLC, Beta apoptosis) | Mdm2-MdmX conf 44 | FLuc counter inactive
Cc1nnnn1/C(=C\c1ccccc1)C(=O)OCC(=O)Nc1ccc(Cl)cc1F	Mdm2 MdmX PPI 67 | Mdm2-MdmX conf 61 | FLuc counter 61
C#CCOc1ccc(/C=C2\SC(=S)N(Cc3cccnc3)C2=O)cc1	Mdm2 MdmX PPI 60, CSC inhib 79 (no result: Beta apoptosis) | Mdm2-MdmX conf 71 | FLuc counter 55
C=CCN(CC=C)S(=O)(=O)c1ccc2nc(NC(=O)C(C)C)sc2c1	Mdm2 MdmX PPI 58.7 (no result: T cruzi inh, Calb FLC) | Mdm2-MdmX conf 59.5 | FLuc counter 52.1
COc1ccccc1OCc1nc(C#N)c(NCCCn2ccnc2)o1	none
CCOC(=O)c1[nH]c2ccc(OC)cc2c1NC(=S)N1CCN(c2ccccc2OC)CC1	Mdm2 MdmX PPI 52 | Mdm2-MdmX conf 46 | FLuc counter 69
CCN(CC)S(=O)(=O)c1cc(NC(=O)c2cc(-c3ccccn3)nc3ccccc23)ccc1C	Mdm2 MdmX PPI 52.5 | Mdm2-MdmX conf inactive

High-throughput results deposited in PubChem by several laboratories.
